# Test results published in ChEMBL document CHEMBL5046217, “Discovery of New Imidazo[2,1-b]thiazole Derivatives as Potent Pan-RAF Inhibitors with Promising In Vitro and In Vivo Anti-melanoma Activity” (J Med Chem, 2021).
# Assays:
# [1] = biological target: Mitogen-activated protein kinase 14 (Homo sapiens, UniProt Q16539); experiment: Inhibition of MAPK14 (unknown origin) incubated for 1 hr by qPCR analysis
# Summary of the method: (§1)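 Competition binding assay. Kinases were either T7-phage-tagged (grown in an E. coli BL21-derived host) or expressed in HEK-293 cells and DNA-tagged. […] Bound kinase was eluted with non-biotinylated ligand and quantified by qPCR.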
# [2] = Apparent permeability across basolateral to apical side in human Caco-2 cells at 5 uM measured every 15 mins for 1 hr by LC-MS/MS analysis; assay type: ADME, cell-based
# [3] = Tmax in Sprague-Dawley rat at 5 mg/kg, po by LC-MS/MS analysis; assay type: ADME, organism-based; details: in vivo
# Summary of the method: (§2)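 Male SD rats, 7−8 weeks, 250−300 g, three per group, dosed 5 mg/kg IV or PO. Vehicle was 5% DMSO/40% PEG400/55% water. Rats fasted 16 h before oral dosing. Samples taken every 30 min and measured by LC/MS/MS with carbamazepine as internal standard. Parameters from non-compartmental analysis of plasma concentration–time profiles.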
# [4] = biological target: Serine/threonine-protein kinase/endoribonuclease IRE1 (Homo sapiens, UniProt O75460); experiment: Inhibition of ERN1 (unknown origin) incubated for 1 hr by qPCR analysis; summary of the method: as §1
# Chain of Serine/threonine-protein kinase/endoribonuclease IRE1 (O75460 whole entry): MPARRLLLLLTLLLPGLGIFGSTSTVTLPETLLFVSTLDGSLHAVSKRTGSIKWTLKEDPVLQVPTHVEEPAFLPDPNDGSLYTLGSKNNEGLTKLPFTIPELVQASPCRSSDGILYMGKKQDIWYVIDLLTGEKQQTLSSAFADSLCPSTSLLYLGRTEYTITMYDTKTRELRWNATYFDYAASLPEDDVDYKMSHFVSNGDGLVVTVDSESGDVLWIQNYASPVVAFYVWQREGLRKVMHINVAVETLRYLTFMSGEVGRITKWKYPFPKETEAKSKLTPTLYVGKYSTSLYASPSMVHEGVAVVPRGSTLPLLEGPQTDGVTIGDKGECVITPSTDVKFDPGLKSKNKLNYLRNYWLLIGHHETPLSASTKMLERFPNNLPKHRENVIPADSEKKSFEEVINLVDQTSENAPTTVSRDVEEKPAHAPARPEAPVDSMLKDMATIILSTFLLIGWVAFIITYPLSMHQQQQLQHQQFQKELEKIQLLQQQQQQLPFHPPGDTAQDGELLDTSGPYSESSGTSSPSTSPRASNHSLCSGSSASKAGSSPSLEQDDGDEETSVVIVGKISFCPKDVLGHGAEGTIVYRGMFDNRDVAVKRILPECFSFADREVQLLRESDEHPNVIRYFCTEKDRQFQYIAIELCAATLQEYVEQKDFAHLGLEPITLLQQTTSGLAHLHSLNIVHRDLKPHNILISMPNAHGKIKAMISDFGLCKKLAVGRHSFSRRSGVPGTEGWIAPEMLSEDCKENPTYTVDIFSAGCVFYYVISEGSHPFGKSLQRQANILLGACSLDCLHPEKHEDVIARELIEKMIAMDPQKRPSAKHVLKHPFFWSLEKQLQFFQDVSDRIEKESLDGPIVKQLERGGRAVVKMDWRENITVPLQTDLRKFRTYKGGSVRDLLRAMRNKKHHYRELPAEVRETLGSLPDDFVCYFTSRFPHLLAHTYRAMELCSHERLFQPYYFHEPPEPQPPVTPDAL
# [5] = Stability in human plasma assessed as parent compound remaining at 10 uM measured after 120 mins by LC-MS analysis; assay type: ADME, cell-free; details: read-out: Stability
# Summary of the method: (§3)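 About 10 μM compound shaken in human or rat plasma at 37 °C for 30 and 120 min. Acetonitrile added, samples centrifuged at 4 °C, and remaining parent in the supernatant quantified by LC−MS. Procaine and diltiazem run as references.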
# [6] = Stability in rat plasma assessed as parent compound remaining at 10 uM measured after 30 mins by LC-MS analysis; assay type: ADME, cell-free; details: read-out: Stability; summary of the method: as §3
# [7] = biological target: Serine/threonine-protein kinase B-raf (Homo sapiens, UniProt P15056); experiment: Inhibition of human wild type BRAF using myelin basic protein as substrate in presence of [gamma-33P]ATP incubated for 40 mins by scintillation counting method
# Summary of the method: (§4)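 Radiometric kinase assay run at Reaction Biology. Kinase (5−10 mU) in 25 mM Tris pH 7.5, 0.02 mM EGTA, 10 mM magnesium acetate with 0.66 mg/mL myelin basic protein and [γ-33P]ATP at 1 μM ATP. Reaction started with Mg-ATP and run 40 min at room temperature, then stopped with 3% phosphoric acid. Spotted on P30 filtermat, washed, scintillation counted.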
# [8] = Acute toxicity in Hsd:athymic nude-Foxn1nu mouse at 50 to 250 mg/kg; assay type: organism-based; details: in vivo, dose 50-250 mg/kg
# Summary of the method: (§5)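 Male Hsd:Athymic Nude-Foxn1nu mice received the compound by injection at five single doses (50, 100, 250, 500 and 1000 mg/kg), with seven animals per dose group.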
# [9] = Acute toxicity in Hsd:athymic nude-Foxn1nu mouse assessed as animal mortality at 500 to 1000 mg/kg; assay type: organism-based; details: in vivo, dose 500-1000 mg/kg; summary of the method: as §5
# [10] = Clearance in Sprague-Dawley rat at 5 mg/kg, iv by LC-MS/MS analysis; assay type: ADME, organism-based; details: in vivo
# Summary of the method: (§6)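 Male SD rats (7–8 weeks, 250–300 g), three per group, were dosed at 5 mg/kg i.v. or p.o. in 5% DMSO/40% PEG400/55% water. Rats were fasted 16 h before oral dosing. Serum was sampled every 30 min and measured by LC/MS/MS with carbamazepine as internal standard. Parameters came from non-compartmental analysis.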
# [11] = Apparent permeability across apical to basolateral side in human Caco-2 cells at 5 uM measured every 15 mins for 1 hr by LC-MS/MS analysis; assay type: ADME, cell-based
# [12] = Cmax in Sprague-Dawley rat at 5 mg/kg, po by LC-MS/MS analysis; assay type: ADME, organism-based; parameters: route oral, dose 5 mg/kg; details: in vivo; summary of the method: as §6
# [13] = Volume of distribution in Sprague-Dawley rat at 5 mg/kg, iv by LC-MS/MS analysis; assay type: ADME, organism-based; details: in vivo; summary of the method: as §2
# [14] = biological target: Mitogen-activated protein kinase 8 (Homo sapiens, UniProt P45983); experiment: Inhibition of MAPK8 (unknown origin) incubated for 1 hr by qPCR analysis; summary of the method: as §1
# [15] = biological target: Fibroblast growth factor receptor 1 (Homo sapiens, UniProt P11362); experiment: Inhibition of FGFR1 (unknown origin) incubated for 1 hr by qPCR analysis
# [16] = biological target: Mitogen-activated protein kinase kinase kinase 20 (Homo sapiens, UniProt Q9NYL2); experiment: Inhibition of ZAK (unknown origin) incubated for 1 hr by qPCR analysis; summary of the method: as §1
# [17] = Stability in human plasma assessed as parent compound remaining at 10 uM measured after 30 mins by LC-MS analysis; assay type: ADME, cell-free; details: read-out: Stability; summary of the method: as §3
# [18] = Half life in Sprague-Dawley rat at 5 mg/kg, po by LC-MS/MS analysis; assay type: ADME, organism-based; details: in vivo; summary of the method: as §6
# [19] = biological target: T1, Receptor-type tyrosine-protein kinase FLT3 (Homo sapiens, UniProt P36888); experiment: Inhibition of FLT3 (unknown origin) incubated for 1 hr by qPCR analysis; summary of the method: as §1
# T1 sequence (P36888 whole entry): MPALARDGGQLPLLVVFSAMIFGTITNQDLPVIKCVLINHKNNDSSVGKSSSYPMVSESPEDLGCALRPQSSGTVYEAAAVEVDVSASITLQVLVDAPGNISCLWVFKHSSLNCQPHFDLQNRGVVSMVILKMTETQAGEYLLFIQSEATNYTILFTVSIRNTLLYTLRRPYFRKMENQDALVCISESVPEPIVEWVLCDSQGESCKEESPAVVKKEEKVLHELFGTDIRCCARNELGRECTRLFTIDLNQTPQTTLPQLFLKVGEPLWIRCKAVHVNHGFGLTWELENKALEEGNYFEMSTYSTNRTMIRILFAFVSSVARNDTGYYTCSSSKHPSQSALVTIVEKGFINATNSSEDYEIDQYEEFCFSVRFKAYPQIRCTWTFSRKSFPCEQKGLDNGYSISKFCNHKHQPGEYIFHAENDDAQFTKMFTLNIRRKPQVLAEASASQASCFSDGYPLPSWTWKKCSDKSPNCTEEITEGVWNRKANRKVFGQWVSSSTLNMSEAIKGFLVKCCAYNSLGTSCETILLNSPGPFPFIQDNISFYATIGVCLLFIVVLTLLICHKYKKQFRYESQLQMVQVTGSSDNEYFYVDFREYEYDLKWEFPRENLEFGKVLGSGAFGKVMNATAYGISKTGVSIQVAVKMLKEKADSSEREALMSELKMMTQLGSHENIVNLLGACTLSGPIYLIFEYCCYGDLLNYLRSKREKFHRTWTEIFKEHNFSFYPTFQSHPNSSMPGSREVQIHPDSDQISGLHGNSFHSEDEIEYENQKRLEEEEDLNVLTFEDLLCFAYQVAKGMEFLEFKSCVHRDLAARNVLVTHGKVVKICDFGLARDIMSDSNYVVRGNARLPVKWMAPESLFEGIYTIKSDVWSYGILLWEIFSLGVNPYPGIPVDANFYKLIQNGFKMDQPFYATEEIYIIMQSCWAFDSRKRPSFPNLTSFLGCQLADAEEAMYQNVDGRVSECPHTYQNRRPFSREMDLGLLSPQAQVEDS
# [20] = Half life in Sprague-Dawley rat at 5 mg/kg, iv by LC-MS/MS analysis; assay type: ADME, organism-based; details: in vivo; summary of the method: as §6
# [21] = biological target: RAF proto-oncogene serine/threonine-protein kinase (Homo sapiens, UniProt P04049); experiment: Inhibition of human wild type CRAF using myelin basic protein as substrate in presence of [gamma-33P]ATP incubated for 40 mins by scintillation counting method
# Chain of RAF proto-oncogene serine/threonine-protein kinase (P04049 whole entry): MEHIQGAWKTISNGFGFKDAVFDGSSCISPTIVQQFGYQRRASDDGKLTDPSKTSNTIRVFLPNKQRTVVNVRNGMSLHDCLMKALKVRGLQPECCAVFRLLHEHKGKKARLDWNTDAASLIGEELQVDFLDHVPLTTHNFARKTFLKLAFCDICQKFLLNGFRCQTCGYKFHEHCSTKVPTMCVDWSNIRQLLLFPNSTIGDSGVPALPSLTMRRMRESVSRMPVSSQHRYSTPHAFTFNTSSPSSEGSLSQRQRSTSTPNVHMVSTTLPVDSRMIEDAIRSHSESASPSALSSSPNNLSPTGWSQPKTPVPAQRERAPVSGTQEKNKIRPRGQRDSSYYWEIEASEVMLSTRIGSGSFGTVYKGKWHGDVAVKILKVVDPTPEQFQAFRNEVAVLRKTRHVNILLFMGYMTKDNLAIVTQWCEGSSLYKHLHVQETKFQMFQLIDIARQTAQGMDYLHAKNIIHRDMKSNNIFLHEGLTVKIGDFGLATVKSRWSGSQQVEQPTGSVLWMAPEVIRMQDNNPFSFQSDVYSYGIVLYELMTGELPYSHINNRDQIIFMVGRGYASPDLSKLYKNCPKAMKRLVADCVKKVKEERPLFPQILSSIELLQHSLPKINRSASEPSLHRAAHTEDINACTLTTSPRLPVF
# [22] = biological target: Mitogen-activated protein kinase 11 (Homo sapiens, UniProt Q15759); experiment: Inhibition of MAPK11 (unknown origin) incubated for 1 hr by qPCR analysis; summary of the method: as §1
# [23] = Oral bioavailability in Sprague-Dawley rat at 5 mg/kg by LC-MS/MS analysis; assay type: ADME, organism-based; details: in vivo; summary of the method: as §2
# [24] = biological target: Tyrosine-protein kinase ABL1 (Homo sapiens, UniProt P00519); experiment: Inhibition of ABL1 (unknown origin) incubated for 1 hr by qPCR analysis
# Chain of Tyrosine-protein kinase ABL1 (P00519 whole entry): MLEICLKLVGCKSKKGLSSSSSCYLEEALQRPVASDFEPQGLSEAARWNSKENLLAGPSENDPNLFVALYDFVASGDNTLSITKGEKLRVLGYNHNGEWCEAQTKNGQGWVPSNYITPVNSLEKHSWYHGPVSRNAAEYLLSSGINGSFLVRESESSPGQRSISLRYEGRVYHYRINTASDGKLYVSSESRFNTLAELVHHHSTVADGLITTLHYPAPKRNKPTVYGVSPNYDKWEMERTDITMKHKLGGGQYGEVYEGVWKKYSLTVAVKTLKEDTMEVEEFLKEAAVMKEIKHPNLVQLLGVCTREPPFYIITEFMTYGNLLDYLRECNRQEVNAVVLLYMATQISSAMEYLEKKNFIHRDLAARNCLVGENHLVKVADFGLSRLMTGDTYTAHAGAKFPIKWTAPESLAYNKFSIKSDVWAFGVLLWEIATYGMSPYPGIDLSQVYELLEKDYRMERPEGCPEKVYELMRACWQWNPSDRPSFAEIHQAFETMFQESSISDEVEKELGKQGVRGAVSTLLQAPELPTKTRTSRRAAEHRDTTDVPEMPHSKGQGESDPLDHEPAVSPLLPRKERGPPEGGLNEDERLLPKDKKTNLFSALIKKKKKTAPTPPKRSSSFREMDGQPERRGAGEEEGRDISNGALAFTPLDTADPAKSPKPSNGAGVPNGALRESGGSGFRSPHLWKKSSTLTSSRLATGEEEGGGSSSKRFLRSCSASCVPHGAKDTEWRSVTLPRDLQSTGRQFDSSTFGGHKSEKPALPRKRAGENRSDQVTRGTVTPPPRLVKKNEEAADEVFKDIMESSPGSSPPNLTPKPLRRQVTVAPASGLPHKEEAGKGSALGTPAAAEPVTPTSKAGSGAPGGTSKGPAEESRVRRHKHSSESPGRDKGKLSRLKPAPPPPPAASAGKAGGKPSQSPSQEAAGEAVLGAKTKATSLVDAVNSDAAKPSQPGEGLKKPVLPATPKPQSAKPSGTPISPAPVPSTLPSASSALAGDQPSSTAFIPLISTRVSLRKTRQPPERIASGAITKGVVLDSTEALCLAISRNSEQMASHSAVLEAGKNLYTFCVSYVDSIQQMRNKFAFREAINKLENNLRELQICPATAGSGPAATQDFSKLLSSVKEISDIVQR
# [25] = biological target: Serine/threonine-protein kinase B-raf (Homo sapiens, UniProt P15056, V600E); experiment: Inhibition of human BRAF V600E mutant using myelin basic protein as substrate in presence of [gamma-33P]ATP incubated for 40 mins by scintillation counting method; summary of the method: as §4
# Chain of Serine/threonine-protein kinase B-raf (Homo sapiens, UniProt P15056, V600E) (P15056 2-766 V600E limits assumed): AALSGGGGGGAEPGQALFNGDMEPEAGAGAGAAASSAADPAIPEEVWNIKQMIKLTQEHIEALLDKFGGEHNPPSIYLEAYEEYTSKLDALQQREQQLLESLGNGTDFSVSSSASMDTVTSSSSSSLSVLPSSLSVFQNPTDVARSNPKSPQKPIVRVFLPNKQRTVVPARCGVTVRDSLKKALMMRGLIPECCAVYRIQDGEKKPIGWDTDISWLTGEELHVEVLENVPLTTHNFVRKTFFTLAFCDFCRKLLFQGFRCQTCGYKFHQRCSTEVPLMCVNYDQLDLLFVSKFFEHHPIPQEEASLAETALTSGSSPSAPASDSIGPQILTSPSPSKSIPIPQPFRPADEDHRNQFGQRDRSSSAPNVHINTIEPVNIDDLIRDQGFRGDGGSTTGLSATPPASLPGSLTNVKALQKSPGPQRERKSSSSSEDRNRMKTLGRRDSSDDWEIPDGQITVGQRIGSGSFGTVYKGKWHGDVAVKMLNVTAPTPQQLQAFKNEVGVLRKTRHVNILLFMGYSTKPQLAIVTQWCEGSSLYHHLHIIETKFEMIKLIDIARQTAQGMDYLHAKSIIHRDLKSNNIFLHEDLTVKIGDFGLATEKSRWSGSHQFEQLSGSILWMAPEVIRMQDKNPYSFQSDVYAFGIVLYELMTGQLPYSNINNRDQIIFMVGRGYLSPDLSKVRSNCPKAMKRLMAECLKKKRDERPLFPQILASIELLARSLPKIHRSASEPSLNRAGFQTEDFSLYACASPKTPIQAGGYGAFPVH
# [26] = Stability in rat plasma assessed as parent compound remaining at 10 uM measured after 120 mins by LC-MS analysis; assay type: ADME, cell-free; details: read-out: Stability; summary of the method: as §3
# [27] = biological target: Homeodomain-interacting protein kinase 1 (Homo sapiens, UniProt Q86Z02); experiment: Inhibition of HIPK1 (unknown origin) incubated for 1 hr by qPCR analysis; summary of the method: as §1
# Chain of Homeodomain-interacting protein kinase 1 (Q86Z02 whole entry): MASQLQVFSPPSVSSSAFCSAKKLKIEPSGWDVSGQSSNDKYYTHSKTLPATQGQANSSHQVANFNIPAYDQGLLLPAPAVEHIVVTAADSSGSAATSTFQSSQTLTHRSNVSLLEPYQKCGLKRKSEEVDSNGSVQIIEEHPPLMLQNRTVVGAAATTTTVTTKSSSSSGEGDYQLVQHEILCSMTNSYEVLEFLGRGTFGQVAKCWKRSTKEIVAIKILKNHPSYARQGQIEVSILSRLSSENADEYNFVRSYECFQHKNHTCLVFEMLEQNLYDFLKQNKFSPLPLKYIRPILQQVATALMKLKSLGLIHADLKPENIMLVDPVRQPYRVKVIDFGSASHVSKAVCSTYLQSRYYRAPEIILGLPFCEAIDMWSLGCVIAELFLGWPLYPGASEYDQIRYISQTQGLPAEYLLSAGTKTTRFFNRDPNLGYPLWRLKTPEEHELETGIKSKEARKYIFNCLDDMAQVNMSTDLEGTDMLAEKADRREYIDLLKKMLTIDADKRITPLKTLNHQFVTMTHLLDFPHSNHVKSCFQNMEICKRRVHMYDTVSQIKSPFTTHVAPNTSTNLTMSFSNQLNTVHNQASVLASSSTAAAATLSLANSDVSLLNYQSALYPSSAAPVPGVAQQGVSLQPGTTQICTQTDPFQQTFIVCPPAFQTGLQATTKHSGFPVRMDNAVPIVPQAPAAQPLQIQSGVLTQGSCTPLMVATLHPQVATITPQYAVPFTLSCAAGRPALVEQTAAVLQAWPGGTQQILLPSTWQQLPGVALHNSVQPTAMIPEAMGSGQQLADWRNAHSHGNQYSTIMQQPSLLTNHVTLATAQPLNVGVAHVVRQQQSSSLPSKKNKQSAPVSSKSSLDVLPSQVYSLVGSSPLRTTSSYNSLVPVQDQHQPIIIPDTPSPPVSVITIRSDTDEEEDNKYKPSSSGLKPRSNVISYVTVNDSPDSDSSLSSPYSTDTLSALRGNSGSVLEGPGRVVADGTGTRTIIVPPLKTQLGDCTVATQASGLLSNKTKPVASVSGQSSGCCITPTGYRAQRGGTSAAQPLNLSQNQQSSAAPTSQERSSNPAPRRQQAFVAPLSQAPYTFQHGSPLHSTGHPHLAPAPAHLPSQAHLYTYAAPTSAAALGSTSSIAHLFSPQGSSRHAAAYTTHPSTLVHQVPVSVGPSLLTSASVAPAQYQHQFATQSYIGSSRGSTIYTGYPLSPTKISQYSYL
# Chain of Mitogen-activated protein kinase 14 (Q16539 whole entry): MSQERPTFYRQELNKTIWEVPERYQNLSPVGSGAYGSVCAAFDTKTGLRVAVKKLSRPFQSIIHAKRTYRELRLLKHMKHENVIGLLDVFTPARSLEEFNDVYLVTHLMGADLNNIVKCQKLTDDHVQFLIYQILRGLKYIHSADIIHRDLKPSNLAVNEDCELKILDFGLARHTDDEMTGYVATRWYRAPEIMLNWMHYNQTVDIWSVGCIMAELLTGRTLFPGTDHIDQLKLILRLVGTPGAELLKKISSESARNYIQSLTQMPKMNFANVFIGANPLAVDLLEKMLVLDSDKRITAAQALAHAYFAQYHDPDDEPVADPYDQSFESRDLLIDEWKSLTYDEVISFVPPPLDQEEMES
structure (smiles),measurement,setting,value
CN1CCN(CCNc2nccc(-c3c(-c4cccc(O)c4)nc4sccn34)n2)S1(=O)=O,IC50,[1],1020 nM
same,"Papp B→A at 1 h, 5 µM",[2],21.8 ×10⁻⁶ cm/s
same,Tmax,[3],2.08 h
same,IC50,[4],11300 nM
same,"remaining at 2 h, 10 µM",[5],95.4%
same,"remaining at 0.5 h, 10 µM",[6],90.6%
same,IC50,[7],2 nM
same,Activity,[8],Non-Toxic
same,Activity,[9],Toxic
same,clearance,[10],2.07 mL/min/kg
same,"Papp A→B at 1 h, 5 µM",[11],14.2 ×10⁻⁶ cm/s
same,Cmax,[12],96.9 ng/mL
same,Vd,[13],0.578 L/kg
same,IC50,[14],910 nM
same,IC50,[15],13500 nM
same,IC50,[16],9010 nM
same,"remaining at 0.5 h, 10 µM",[17],97.2%
same,half-life,[18],3.35 h
same,IC50,[19],1510 nM
same,half-life,[20],1.72 h
same,IC50,[21],1.12 nM
same,IC50,[22],820 nM
same,bioavailability,[23],6.59%
same,IC50,[24],12400 nM
same,IC50,[25],0.07 nM
same,"remaining at 2 h, 10 µM",[26],76.6%
same,IC50,[27],3780 nM
